Measurements: PubChem BioAssay
Calls of active or inactive are those of the source.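 The calls were made as follows, unless noted: active = inhibition above 20% together with a positive visual image hit; inconclusive = visual image hit but inhibition not above 20%; inactive = no visual image hit.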

What was measured:
[1] = inhibitors of TNFa-induced NFkB p65 translocation, primary screen, imaging, HUVEC, MLSMR starter and 10KST1 sets (AID 438); settings: HUVEC TNFa-induced p65 nuclear translocation; cell count: measured here: nuclei count (cytotoxicity indicator), at 2.08 µM; inhibition: at 2 µM, stronger effect = higher value, 0% TNFa-plus-vehicle, 100% no-TNFa wells;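 also: compound added about 3h40 before a 20 min TNFalpha stimulation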;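 as to inhibition: signal is the nuclear over cytoplasmic p65 intensity ratio per well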
[2] = reduction of polyQ htt aggregates in cells – imaging, exon1htt(103Q)mCFP cells, high-content imaging, primary screen (AID 483;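 active = visual image review flags a hit and inhibition of aggregation exceeds 20%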;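 also: compound exposure lasted 3 days before fixation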;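 as to nuclei count: percent of the per-plate median nuclei count of sample wells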); settings: exon1htt(103Q)mCFP cell line, aggregate imaging, at 2 µM; inhibition of aggregation: stronger effect = higher value; nuclei count: measured here: cell count, toxicity
[3] = endothelial E-selectin expression blockers – imaging, HUVEC, immunofluorescence, MLSMR starter and 10KST1 sets, primary screen (AID 487;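 active = visually confirmed hit in the image check and inhibition above 20%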;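 as to inhibition: signal is fraction of cell area covered by stained E-selectin grains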;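 as to nuclei count: 100% = median nuclei count of all wells on the same plate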); settings: HUVEC TNFalpha-induced E-selectin immunofluorescence imaging, at 2 µM; inhibition: stronger effect = higher value; nuclei count: measured here: cell number, toxicity
[4] = molecular target: Voltage-gated potassium channel subunit beta-2 (Rattus norvegicus) (UniProt P62483); assay: inhibitors of rat Kvbeta2 reductase activity – biochemical, NADPH fluorescence, primary screen (AID 622;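 active = fluorescence slope higher than the sample average by over 3 SD, cut at about -0.22 in these data, passing the limit was not always enough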;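 also: slope of raw intensity against log time taken from 70 to 1610 s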); settings: recombinant KvBeta, 4-cyanobenzaldehyde reduction, at 10 µM, stronger effect = higher value
[5] = molecular target: Voltage-gated potassium channel subunit beta-2 (Rattus norvegicus) (UniProt P62483); assay: enhancers of rat Kvbeta2 NADPH turnover – biochemical, NADPH fluorescence, primary screen (AID 623;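 active = NADPH fluorescence slope more negative than the mean of all samples by about 3 SD, 99.7% confidence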;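 also: fluorescence intensity change per second fitted from 20 to 320 s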); settings: Recombinant KvBeta, NADPH fluorescence decrease slope, 10 min; at 10 µM; stronger effect = lower value
[6] = molecular target: Muscarinic acetylcholine receptor M4 (Homo sapiens) (UniProt P08173); assay: M4-linked GIRK flux change, two-sided – cell-based, HEK293 M4/GIRK, thallium flux, BTC-AM, M4 allosteric agonist project, primary screen (AID 625;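 active = fluorescence slope after compound addition differing from the mean of all tested samples at 99.7% confidence, mostly higher but some lower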;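 also: thallium influx through GIRK channels coupled to M4 in HEK293 cells with BTC-AM dye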); settings: at 10 µM, actives lie on both sides
In short: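 assay system = HEK293 cells with M4 receptor and GIRK channels | medium = pH 7.3 thallium assay buffer | doses = 10 µM final, single point | timing = cells overnight at 37 °C, BTC-AM loading 1 h, reads 2 min total | signal = BTC-AM fluorescence, 1 Hz kinetic reads | read-out = post-addition slope, 15–24 s, of baseline-normalized fluorescence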

[7] = blockers of RIG-like receptor reporter activation – cell-based, Sendai virus stimulus, luciferase, 10K MLSCN set, TLR/RLR signaling modifier project, primary screen (AID 602276;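 active = inhibition at or above 50% at 10 µM; inactive = inhibition below 50%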;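 also: firefly luciferase from ISG56 promoter only with Renilla not read in this screen; 0% = Sendai virus plus DMSO and 100% = medium plus DMSO without virus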); settings: HEK293 RL24 IRF3 luciferase reporter, at 10 µM, stronger effect = higher value
[8] = TLR3 IRF3 reporter activation blockers – cell-based, poly I:C stimulus, luciferase, 10K MLSCN set, primary screen (AID 602277;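 active = inhibition of the reporter signal at or above 50%; inactive = inhibition below 50%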); settings: HEK293-TLR3 RL24 IRF3 luciferase reporter, at 10 µM, stronger effect = higher value

Muscarinic acetylcholine receptor M4 (Homo sapiens), sequence (P08173 whole entry, looked up): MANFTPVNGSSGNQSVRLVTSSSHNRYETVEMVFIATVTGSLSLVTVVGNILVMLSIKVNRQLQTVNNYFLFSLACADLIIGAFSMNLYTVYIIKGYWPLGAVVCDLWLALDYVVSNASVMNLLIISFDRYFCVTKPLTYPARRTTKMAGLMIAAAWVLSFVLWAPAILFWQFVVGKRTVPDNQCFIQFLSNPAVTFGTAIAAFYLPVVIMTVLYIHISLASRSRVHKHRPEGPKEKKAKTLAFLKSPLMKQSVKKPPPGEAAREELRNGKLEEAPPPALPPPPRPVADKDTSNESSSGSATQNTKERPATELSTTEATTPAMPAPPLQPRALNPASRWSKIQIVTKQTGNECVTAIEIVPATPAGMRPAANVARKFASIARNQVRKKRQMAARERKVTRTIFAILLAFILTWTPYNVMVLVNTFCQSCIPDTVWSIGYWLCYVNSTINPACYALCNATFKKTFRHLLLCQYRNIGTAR
Voltage-gated potassium channel subunit beta-2 (Rattus norvegicus), sequence (P62483 whole entry, looked up): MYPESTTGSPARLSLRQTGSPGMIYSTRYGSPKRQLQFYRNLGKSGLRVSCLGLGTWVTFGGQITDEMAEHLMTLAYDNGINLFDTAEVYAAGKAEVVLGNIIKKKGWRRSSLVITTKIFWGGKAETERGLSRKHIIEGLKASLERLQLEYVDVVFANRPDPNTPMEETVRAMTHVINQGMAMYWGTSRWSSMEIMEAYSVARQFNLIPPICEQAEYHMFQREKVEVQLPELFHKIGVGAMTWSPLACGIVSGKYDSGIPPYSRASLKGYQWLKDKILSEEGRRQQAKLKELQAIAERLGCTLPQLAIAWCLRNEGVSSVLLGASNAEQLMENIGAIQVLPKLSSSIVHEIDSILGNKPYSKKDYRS

Row | Structure (SMILES) | cell count [1] | inhibition [1] | inhibition of aggregation [2] | nuclei count [2] | inhibition [3] | nuclei count [3] | fluorescence slope [4] | NADPH fluorescence slope [5] | fluorescence slope [6] | inhibition [7] | inhibition [8]
1 | CCN1CCN(c2c(Cl)cccc2NC(=O)c2ccc3c(c2)OCCO3)CC1 | 505 | 2.1% (inactive) | -4.5% (inactive) | 111% | -82.8% (inactive) | 216% | -0.264 (inactive) | -8.8e-06 (inactive) | 0.0079 (inactive) | 10.2% (inactive) | 18.4% (inactive)
2 | CCCCOc1ccc(NC(=O)Cn2c(=O)ccc3c(C)cc(C)nc32)cc1 | 400 | 5.6% (inactive) | 11.8% (inactive) | 88.5% | -342% (inactive) | 149% | -0.565 (inactive) | 8.6e-06 (inactive) | 0.0062 (inactive) | 15.2% (inactive) | 20.7% (inactive)
3 | Cc1cc(C)n(CCCNC(=O)c2ccc(S(=O)(=O)NCc3ccco3)cc2)n1 | 682 | -4.4% (inactive) | -3.9% (inactive) | 108% | -9.9% (inactive) | 136% | -0.562 (inactive) | -8.3e-05 (inactive) | 0.00603 (inactive) | 18.9% (inactive) | 23% (inactive)
4 | COc1ccc(-c2ccc(-c3nnc(-c4ccncc4)o3)cc2)cc1 | 379 | -7.7% (inactive) | 5.3% (inactive) | 103% | -76.9% (inactive) | 99.2% | -0.501 (inactive) | -3.5e-05 (inactive) | 0.00505 (inactive) | -14.4% (inactive) | -28.2% (inactive)
5 | Cc1cc(NCCCn2ccnc2)n2c(nc3ccccc32)c1C#N | 276 | -23.5% (inactive) | 17.7% (inactive) | 70.2% | 16.6% (inactive) | 80.2% | -0.501 (inactive) | 2e-06 (inactive) | 0.00606 (inactive) | -6.75% (inactive) | -0.197% (inactive)
6 | Cn1c(=O)[nH]c(=O)c2[nH]c(CN3CCN(C(=O)c4ccco4)CC3)nc21 | 418 | -2.3% (inactive) | -1.2% (inactive) | 124% | -5.3% (inactive) | 131% | -0.54 (inactive) | -1.3e-05 (inactive) | 0.00483 (inactive) | 1.74% (inactive) | 11% (inactive)
7 | O=C(NCc1ccccc1)N1CCn2c(nc3ccccc32)C1 | 555 | 2.5% (inactive) | 8.2% (inactive) | 99.6% | -13.3% (inactive) | 111% | -0.413 (inactive) | -2.6e-05 (inactive) | 0.00568 (inactive) | -0.797% (inactive) | -7.43% (inactive)
8 | Cc1ccc(NC(=O)C2CCCN2C(=O)Oc2ccccc2)cc1 (stereo not drawn) | 344 | 6% (inactive) | 3.9% (inactive) | 88.6% | 26.5% (inactive) | 79.2% | -0.41 (inactive) | -6.8e-06 (inactive) | 0.00654 (inactive) | 5.65% (inactive) | 12.3% (inactive)
9 | CC1Oc2ccccc2N(CC(=O)N(Cc2ccccc2)Cc2ccccn2)C1=O (stereo not drawn) | 640 | -12.1% (inactive) | -1.2% (inactive) | 106% | 81.9% (active) | 112% | -0.297 (inactive) | -8.9e-06 (inactive) | 0.00604 (inactive) | -6.61% (inactive) | -7.77% (inactive)
10 | O=c1[nH]c2ccc(S(=O)(=O)N3CCN(C4CCCCC4)CC3)cc2[nH]c1=O | 264 | -7.8% (inactive) | -36.5% (inactive) | 90.7% | -52.5% (inactive) | 122% | -0.484 (inactive) | -0.000259 (inactive) | 0.00453 (inactive) | -0.0358% (inactive) | 6.71% (inactive)
11 | CCn1c(CNc2ccc(C)cc2)nnc1SCC(=O)NCc1ccccc1 | 648 | 13.4% (inactive) | 5.4% (inactive) | 81.4% | -45% (inactive) | 115% | -0.486 (inactive) | 0.000173 (inactive) | 0.00606 (inactive) | -9.51% (inactive) | -4.1% (inactive)
12 | C=CCc1cc(C(=O)N2CCCCC2)ccc1O | 442 | 3.4% (inactive) | 6.3% (inactive) | 99.5% | -96.3% (inactive) | 118% | -0.523 (inactive) | -0.000166 (inactive) | 0.00415 (inactive) | 5.94% (inactive) | -14% (inactive)
13 | O=C1CCc2nc3sc4c(c3c(=O)n2N1)CCCC4 | 667 | -18.1% (inactive) | -14% (inactive) | 104% | 37.8% (inactive) | 98.8% | -0.424 (inactive) | 4.4e-05 (inactive) | 0.00678 (inactive) | -2.82% (inactive) | -5.12% (inactive)
14 | CCCC(=O)N=C1SC2CS(=O)(=O)CC2N1c1ccc(CC)cc1 (stereo not drawn) | 286 | 20.4% (inactive) | 23.4% (inactive) | 87% | 26.4% (inactive) | 98.5% | -0.402 (inactive) | -3.7e-05 (inactive) | 0.0062 (inactive) | 15.3% (inactive) | 24.6% (inactive)
15 | CCOC(=O)c1c(NC(=O)Cn2c(C)nc3ccccc32)sc2c1CCC2 | 459 | -6.2% (inactive) | 15.3% (inactive) | 102% | -75.4% (inactive) | 112% | -0.552 (inactive) | -2.4e-05 (inactive) | 0.00437 (inactive) | 17.3% (inactive) | 24% (inactive)
16 | Cc1nc2sc3c(c2c(=O)o1)CCC3 | 619 | 2.1% (inactive) | -0.2% (inactive) | 108% | 0.3% (inactive) | 93.8% | -0.511 (inactive) | -0.000121 (inactive) | 0.00356 (inactive) | 16.2% (inactive) | 22.8% (inactive)
17 | Nc1nc(CN2CCOCC2)cs1 | 650 | -4.8% (inactive) | 7.7% (inactive) | 104% | 14.6% (inactive) | 113% | -0.577 (inactive) | -2.3e-05 (inactive) | 0.00598 (inactive) | 15.2% (inactive) | 14.7% (inactive)
18 | CCCS(=O)(=O)N1CCCC(C(=O)N2CCC(Cc3ccccc3)CC2)C1 (stereo not drawn) | 662 | -11.9% (inactive) | 5% (inactive) | 105% | -82.7% (inactive) | 106% | -0.5 (inactive) | -0.000282 (inactive) | 0.00325 (inactive) | 11.3% (inactive) | 12.1% (inactive)
19 | COc1cccc2cc(C(=O)N3CCc4ccccc43)c(=O)oc12 | 274 | 4.3% (inactive) | -4.2% (inactive) | 106% | 18.4% (inactive) | 99% | -0.466 (inactive) | -5.5e-06 (inactive) | 0.00512 (inactive) | 8.43% (inactive) | 21% (inactive)
20 | CCC(=O)c1ccc(OCC(=O)N2CCc3cc(OC)c(OC)cc3C2)cc1 | 369 | 10.8% (inactive) | 17.3% (inactive) | 91.3% | 25.9% (inactive) | 99.5% | -0.577 (inactive) | -4.3e-05 (inactive) | 0.00901 (inactive) | 3.27% (inactive) | 12.3% (inactive)
21 | Cc1cc(=O)n2[nH]c(COc3ccccc3)nc2n1 | 203 | -7.9% (inactive) | 31.3% (inactive) | 101% | -85.5% (inactive) | 91.6% | -0.531 (inactive) | -4.3e-05 (inactive) | 0.00471 (inactive) | 6.61% (inactive) | 14.8% (inactive)
22 | CCOc1ccc(OCC)c2sc(C)nc12 | 339 | 2.4% (inactive) | 8.2% (inactive) | 102% | 1% (inactive) | 106% | -0.591 (inactive) | -5.9e-05 (inactive) | 0.00571 (inactive) | 12.4% (inactive) | -8.47% (inactive)
23 | O=C(Cn1nnc2c(cnn2-c2ccc(F)cc2)c1=O)c1ccccc1F | 438 | 5.1% (inactive) | -13.6% (inactive) | 104% | -86.3% (inactive) | 118% | -0.553 (inactive) | -4.4e-05 (inactive) | 0.00571 (inactive) | 11.8% (inactive) | 10.7% (inactive)
24 | c1ccc(CC2CCN(Cc3nc(-c4ccccc4)no3)CC2)cc1 | 229 | 4.2% (inactive) | -5.2% (inactive) | 81.6% | -139% (inactive) | 124% | -0.456 (inactive) | -1.9e-05 (inactive) | 0.00542 (inactive) | 5.55% (inactive) | -19% (inactive)
25 | CCOC(=O)c1nnn(CC(=O)Nc2cccc(OC)c2)c1C(=O)OCC | 395 | 8% (inactive) | 20.4% (inactive) | 89% | -10.7% (inactive) | 106% | -0.416 (inactive) | -3.9e-05 (inactive) | 0.00731 (inactive) | 9.94% (inactive) | 14.1% (inactive)
26 | O=C(COC(=O)c1cc(S(=O)(=O)N2CCOCC2)ccc1O)NCC1CCCO1 (stereo not drawn) | 426 | 9.7% (inactive) | -4.1% (inactive) | 88.7% | -39.1% (inactive) | 113% | -0.345 (inactive) | 5.4e-05 (inactive) | 0.00615 (inactive) | 15.4% (inactive) | 24.6% (inactive)
27 | Cc1ccc(S(=O)(=O)N2CCC(C(=O)N[C@@H](Cc3ccccc3)C(=O)O)CC2)cc1 | 332 | -14.4% (inactive) | 11.7% (inactive) | 99.8% | 41.9% (inactive) | 97.6% | -0.563 (inactive) | -4.9e-05 (inactive) | 0.00616 (inactive) | -10.7% (inactive) | -5.08% (inactive)
28 | Cc1cc(NC(=O)c2ccccc2Oc2ccccc2)no1 | 708 | -0.2% (inactive) | 23.9% (inactive) | 102% | 23.9% (inactive) | 101% | -0.532 (inactive) | -6.9e-05 (inactive) | 0.00465 (inactive) | 12.4% (inactive) | 9.02% (inactive)
